Test [1] relates to Hep-G2 (Human hepatocellular carcinoma). As to the kind of experiment: MTT cytotoxic assay, Hep-G2. As to conditions: for IC50: Homo sapiens, HepG2, 36 h, read-out: IC50 Hep-G2. It counts as cell-based.
The test system of test [2] is A549 (Human lung carcinoma). As to the kind of experiment: MTT cytotoxic assay, A549. Format: cell-based. As to conditions: for IC50: Homo sapiens, A549, 36 h, read-out: IC50 A549.
Test [3] concerns MCF-7 (Human breast adenocarcinoma). As to the kind of experiment: MTT cytotoxic assay, MCF-7. It counts as cell-based. As to conditions: for IC50: Homo sapiens, MCF7, 36 h, read-out: IC50 MCF-7.
The subject of test [4] is Vero cells (monkey kidney epithelial cells). As to the kind of experiment: MTT cytotoxic assay, Vero cells. Format: cell-based. As to conditions: for IC50: Primates, Vero; for IC50 Vero: MTT.
Test [5] has as its system NO production in LPS-stimulated RAW 264.7 macrophages. As to the kind of experiment: Nitrite. Format: cell-based, murine. An outline of the steps: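 RAW 264.7 cells were seeded at 2x10^5 per well and grown to about 70% confluence, then serum-starved in 1% FBS medium. Test compound was given at non-cytotoxic concentrations for 24 h at 37 °C, then cells were stimulated with 1 µg/mL LPS for 24 h. Supernatant nitrite was measured with Griess reagent (30 °C, 20 min) at 550 nm against a sodium nitrite standard curve. Runs were in triplicate, and IC50 came from inhibition-concentration plots.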

For test [6], the system named is RAW 264.7 macrophages. In words: MTT cell viability of RAW 264.7 macrophages. Format: cell-based, murine. An outline of the steps: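 RAW 264.7 cells were kept in DMEM with 10% FBS and penicillin/streptomycin at 37 °C, 5% CO2. Exponential-phase cells (5x10^4 per well) were exposed to serially diluted test compound (50-25-12.5-6.25 µg/mL) plus 1 µg/mL LPS for 36 h. MTT (0.5 mg/mL) was then added for 4 h at 37 °C. Formazan was dissolved in DMSO and read at 570 nm. Runs were in triplicate.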

Test [7] addresses T1, porcine pancreatic lipase (Type II) (Sus scrofa, UniProt P00591).
T1 sequence (P00591 1-450): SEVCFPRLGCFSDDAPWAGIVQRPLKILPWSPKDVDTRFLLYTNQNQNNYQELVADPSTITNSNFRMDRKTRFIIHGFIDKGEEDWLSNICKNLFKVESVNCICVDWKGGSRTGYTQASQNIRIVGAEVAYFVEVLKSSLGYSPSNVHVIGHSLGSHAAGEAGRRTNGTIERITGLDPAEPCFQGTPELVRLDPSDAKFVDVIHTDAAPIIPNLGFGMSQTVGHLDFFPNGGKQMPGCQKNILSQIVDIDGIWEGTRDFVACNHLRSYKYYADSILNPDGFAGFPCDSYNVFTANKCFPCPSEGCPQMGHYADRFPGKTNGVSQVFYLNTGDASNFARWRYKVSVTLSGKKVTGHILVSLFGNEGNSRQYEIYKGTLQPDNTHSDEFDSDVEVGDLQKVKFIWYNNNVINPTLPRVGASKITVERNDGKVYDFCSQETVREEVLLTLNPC
As to the kind of experiment: Lipase inhibitory assay. Format: biochemical. As to conditions: for inhibition at 500 µg/mL / inhibition at 125 µg/mL / inhibition at 250 µg/mL: read-out: Enzyme inhibition (pancreatic lipase). An outline of the steps: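 Porcine pancreatic lipase (Type II, 0.1 mg) was mixed with 6.66 μM p-nitrophenyl palmitate in ethanol/acetonitrile (2:1, v/v) and test compound in 0.061 M Tris-HCl, pH 8.5. The mixture was incubated at 37 °C for 25 min, stopped with ethanol, and substrate hydrolysis read at 405 nm. Runs were in triplicate. IC50 was estimated from inhibition-versus-concentration plots.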

For test [8], the system named is α-glucosidase from Saccharomyces cerevisiae. As to the kind of experiment: Alpha-glucosidase inhibitory assay. It counts as biochemical. As to conditions: for α-glucosidase inhibition rate: concentration of 400 µg/mL; for IC50: read-out: IC50 α-glucosidase, µM equivalent, converted from µg/mL.
The mark [9] stands for this setting: 36 h, read-out: IC50 Vero, MTT, 36 h.
The mark [10] stands for this setting: Mus musculus, RAW264.7, read-out: NO inhibition.
Where [11] appears, read: read-out: IC50 Vero, μM equivalent, converted from µg/mL.

Each structure is given as a SMILES string. ≈ marks a conversion by molar mass, not a printed value. Entries after “also recorded” stand apart in the source; their conditions may differ. Where two headings read alike, the source gives them in different places.

With `Cc1c2ccncc2c(C)c2c1[nH]c1ccccc12` [Ellipticine, reference compound], the IC50 in test [1] worked out at 1.26 µg/mL (≈ 5.12 µM); in test [2], 1.38 µg/mL (≈ 5.6 µM); in test [3], 2.69 µg/mL (≈ 10.9 µM); in test [4] (setting [9]), 8.61 µg/mL.
As to `CC(C)[C@@H](C)/C=C/[C@@H](C)[C@H]1CC[C@H]2C3=C[C@@H](O)[C@@]4(O)C[C@@H](O)CC[C@]4(C)[C@H]3CC[C@]12C` [Compound (1), cerevisterol], the IC50 in test [1], in test [2], in test [3] and in test [4] (setting [9]) was above 50 µg/mL throughout. Besides, in test [1] (MTT, 36 h), the “IC50 Hep-G2” value is given as “no significant effect; also recorded: did not show any cytotoxicity”. The “IC50 A549” value in test [2] (MTT, 36 h) is recorded as “no significant effect; also recorded: did not show any cytotoxicity”. Besides, the “IC50 MCF-7” value in test [3] (MTT, 36 h) was “no significant effect; also recorded: did not show any cytotoxicity”. For the same molecule, the “IC50 Vero” value in test [4] (36 h) was “did not show any cytotoxicity”. The inhibition at 1 µg/mL in test [5] (setting [10]) came to 14.4 ± 1.5%. Further, the inhibition at 5 µg/mL in test [5] (setting [10]) is 30.9 ± 1.04%. In addition, in test [5] (setting [10]), the inhibition at 25 µg/mL is 48.8 ± 1.43%. Further, the inhibition at 50 µg/mL in test [5] (setting [10]) stood at 54.2 ± 1.27%. The Cell survival in test [6] (test concentration 1 µg/mL) is on record as 98.05 ± 0.67%; in test [6] (test concentration 5 µg/mL) it was 97.69 ± 1.20%; in test [6] (test concentration 25 µg/mL), 96.78 ± 0.63%; in test [6] (test concentration 50 µg/mL), 98.40 ± 1.73%. Moreover, the inhibition at 500 µg/mL in test [7] came out at 0%. The α-glucosidase inhibition rate in test [8] is listed as 12.69 ± 1.06%.
With `CC(C)[C@@H](C)/C=C/[C@@H](C)[C@H]1CCC2=C3C=C[C@@]4(O)C[C@@H](O)CC[C@]4(C)[C@H]3CC[C@@]21C` [Compound (3), (3β,5α,22E)-ergosta-6,8(14),22-triene-3,5-diol], the IC50 in test [1] is 2.89 µg/mL (≈ 7 µM); in test [2] it was 18.5 µg/mL (≈ 44.9 µM); in test [3], 16.5 µg/mL (≈ 39.9 µM); in test [4] (setting [9]), 10.4 µg/mL; in test [4] (setting [11]) it was 24.2 µM; in test [7], above 1.21 mM. Further, the IC50 in test [8] worked out at 60 µM. For the same molecule, the “IC50 Vero” value in test [4] (36 h) is 18.40 µg/mL (≈ 44.6 µM). The inhibition at 1 µg/mL in test [5] (setting [10]) is 32.8 ± 0.73%. Further, the inhibition at 5 µg/mL in test [5] (setting [10]) came out at 55.2 ± 1.2%. For the same molecule, in test [5] (setting [10]), the inhibition at 25 µg/mL worked out at 71.4 ± 1.38%. The Cell survival worked out at 93.19 ± 0.49% in test [6] (test concentration 1 µg/mL), 93.86 ± 1.33% in test [6] (test concentration 5 µg/mL), 82.31 ± 0.78% in test [6] (test concentration 25 µg/mL) and 1.70 ± 0.27% in test [6] (test concentration 50 µg/mL). Also, in test [7], the inhibition at 125 µg/mL was determined as 1.29 ± 1.11%. In addition, the inhibition at 250 µg/mL in test [7] came to 12.1 ± 0.95%. For the same molecule, in test [7], the inhibition at 500 µg/mL is 23.8 ± 2.31%. For the same molecule, the “IC50 α-glucosidase” value in test [8] is given as 25.81 µg/mL (≈ 62.5 µM). Moreover, in test [8], the α-glucosidase inhibition rate entry is recorded as “greater than 50%”.
Take `CC(C)[C@@H](C)/C=C/[C@@H](C)[C@H]1CC[C@@H]2[C@]1(C)CC[C@H]1[C@]23C=C[C@]2(C[C@@H](O)CC[C@]12C)OO3` [Compound (2), ergosterol peroxide]: the IC50 in test [1] was 16.2 µg/mL (≈ 37.8 µM); in test [2], 22.5 µg/mL (≈ 52.4 µM); in test [3], 27.1 µg/mL (≈ 63.2 µM); in test [4] (setting [11]) it was 11.5 µM; in test [7], above 1.17 mM; in test [8] it was 51.1 µM. Moreover, the “IC50 Vero” value in test [4] (36 h) is given as 14.93 µg/mL (≈ 34.8 µM). For the same molecule, in test [5] (setting [10]), the inhibition at 1 µg/mL worked out at 28 ± 0.84%. Moreover, the inhibition at 5 µg/mL in test [5] (setting [10]) came to 56.7 ± 1.29%. For the same molecule, the inhibition at 25 µg/mL in test [5] (setting [10]) is 81.4 ± 1.35%. Besides, the Cell survival was determined as 98.08 ± 1.26% in test [6] (test concentration 1 µg/mL), 83.99 ± 1.05% in test [6] (test concentration 5 µg/mL), 60.87 ± 2.21% in test [6] (test concentration 25 µg/mL) and 2.18 ± 0.68% in test [6] (test concentration 50 µg/mL). The inhibition at 125 µg/mL in test [7] came to 2.54 ± 1.6%. In test [7], the inhibition at 250 µg/mL worked out at 11.7 ± 2.13%. Further, the inhibition at 500 µg/mL in test [7] stood at 25.9 ± 1.24%. For the same molecule, in test [8], the “IC50 α-glucosidase” value is 21.89 µg/mL (≈ 51.1 µM). In addition, the α-glucosidase inhibition rate result in test [8] is on record as “greater than 50%”.
On to `COc1cc(O)cc(O)c1C(=O)/C=C/c1ccccc1` [Cardamonin, reference compound], for which the “NO half-maximal inhibitory concentration (IC50)” value in test [5] (LPS-stimulated RAW 264.7) is recorded as 0.62 µg/mL. This molecule displayed an NO inhibition in test [5] (test concentration 0.81 µg/mL (3 µM), LPS 1 µg/mL) of 86.93 ± 0.96%. This molecule had a Cell survival in test [6] (test concentration 0.81 µg/mL (3 µM)) of 71.80 ± 0.51%.

(Values after article PMC10498798 (Mycobiology, 2023).)
